Data as given in ChEMBL document CHEMBL1130285, “5-HT1A-versus D2-receptor selectivity of flesinoxan and analogous N4-substituted N1-arylpiperazines” (J Med Chem, 1997).

Legend:
[1] = biological target: T1, D(2) dopamine receptor (Rattus norvegicus, UniProt P61169); assay: In vitro displacement of [3H]spiperone from Dopamine receptor D2 binding site in rat striatum.
[2] = biological target: T1, D(2) dopamine receptor; assay: pKi value against rat Dopamine receptor D2.
[3] = biological target: T2, 5-hydroxytryptamine receptor 1A (Rattus norvegicus, UniProt P19327); assay: pKi value against rat 5-hydroxytryptamine 1A receptor.
T2 sequence (P19327 whole entry): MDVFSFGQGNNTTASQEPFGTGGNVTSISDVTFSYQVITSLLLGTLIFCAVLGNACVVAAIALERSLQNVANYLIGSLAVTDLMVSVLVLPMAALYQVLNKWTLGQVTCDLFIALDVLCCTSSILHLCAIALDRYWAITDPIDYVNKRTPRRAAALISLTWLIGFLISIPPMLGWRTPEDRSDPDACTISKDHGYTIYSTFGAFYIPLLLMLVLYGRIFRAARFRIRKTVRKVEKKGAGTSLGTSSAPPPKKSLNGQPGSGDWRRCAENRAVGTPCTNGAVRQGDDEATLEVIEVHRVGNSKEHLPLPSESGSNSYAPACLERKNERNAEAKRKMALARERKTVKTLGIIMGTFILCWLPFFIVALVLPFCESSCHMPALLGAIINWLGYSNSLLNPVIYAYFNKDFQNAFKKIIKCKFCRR

[4] = biological target: T2, 5-hydroxytryptamine receptor 1A; assay: Binding affinity was evaluated by determining in vitro displacement of [3H]8-OH-DPAT from the central 5-hydroxytryptamine 1A receptor recognition site in rat frontal cortex homogenate.; assay type: tissue-based
[5] = Partition coefficient (logP); assay type: physicochemical; settings: octanol/water
In short: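 Retention factor k converted via calibration with 10 reference compounds (log Pow 2.1–5.7). Values below 2.1 extrapolated; interpolated values carry 95% confidence interval ±0.4.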

[6] = biological target: T3, 5-hydroxytryptamine receptor 1A (Homo sapiens, UniProt P08908); assay: In vitro potency at human 5-hydroxytryptamine 1A receptor in inhibiting forskolin-stimulated accumulation of intracellular cAMP; assay type: functional, cell-based
T3 sequence (P08908 whole entry): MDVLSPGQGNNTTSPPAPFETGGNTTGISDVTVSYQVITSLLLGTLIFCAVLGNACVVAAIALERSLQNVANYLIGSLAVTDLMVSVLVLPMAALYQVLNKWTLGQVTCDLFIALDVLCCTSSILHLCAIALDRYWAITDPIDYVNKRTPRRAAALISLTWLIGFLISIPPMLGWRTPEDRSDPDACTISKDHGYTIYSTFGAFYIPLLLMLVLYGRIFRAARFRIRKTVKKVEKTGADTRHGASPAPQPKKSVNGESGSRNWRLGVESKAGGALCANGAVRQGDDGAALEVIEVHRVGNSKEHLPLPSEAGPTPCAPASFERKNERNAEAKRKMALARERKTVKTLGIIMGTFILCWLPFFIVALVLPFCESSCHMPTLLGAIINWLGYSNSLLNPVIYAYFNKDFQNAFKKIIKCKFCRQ
In short: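 CHO cells stably expressing human 5-HT1A receptor, grown in α-DMEM + 10% fetal calf serum, seeded 3 days before assay. Labelled with [3H]adenine (2 μCi/mL) for 2 h, rinsed with PBS/10 mM IBMX, then stimulated 10 min with forskolin (10^-7 M) plus compound at various concentrations, in quadruplicate. TCA extraction; [3H]cAMP separated on Dowex/alumina columns, scintillation counting. EC50 from three independent experiments.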

T1 sequence (P61169 whole entry): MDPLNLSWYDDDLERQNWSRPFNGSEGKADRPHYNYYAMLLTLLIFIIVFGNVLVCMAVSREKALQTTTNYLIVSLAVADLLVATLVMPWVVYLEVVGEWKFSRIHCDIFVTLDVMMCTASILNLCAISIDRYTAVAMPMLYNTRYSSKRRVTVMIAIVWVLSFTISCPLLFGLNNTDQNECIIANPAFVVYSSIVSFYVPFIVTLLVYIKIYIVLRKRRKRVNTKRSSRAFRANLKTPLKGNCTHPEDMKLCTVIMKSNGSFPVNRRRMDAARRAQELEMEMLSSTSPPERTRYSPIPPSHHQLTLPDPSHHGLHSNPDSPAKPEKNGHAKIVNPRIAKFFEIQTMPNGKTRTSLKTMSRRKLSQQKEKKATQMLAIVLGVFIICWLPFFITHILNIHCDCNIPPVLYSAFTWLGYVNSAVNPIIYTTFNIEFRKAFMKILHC

Structure (SMILES)	Ki [1] [nM]	Ki [2] [nM]	Ki [3] [nM]	Ki [4] [nM]	logP [5]	EC50 [6] [nM]
COc1ccccc1N1CCN(CCNC(=O)c2ccco2)CC1	73	79.4	20	18	1.6	–
O=C(NCCN1CCN(c2ccccc2)CC1)c1ccc(F)cc1	–	–	–	4.9	–	–
COc1ccccc1N1CCN(CCNC(C)=O)CC1	1100	1000	794	800	0.5	–
COc1ccccc1N1CCN(CC/C=C/c2ccc(F)cc2)CC1	4.1	3.98	2	1.8	4.7	–
COc1ccccc1N1CCN(CCCCc2ccc(F)cc2)CC1	3.3	3.16	1	1.1	4.8	–
COc1ccccc1N1CCN(CCCOc2ccc(F)cc2)CC1	3.3	3.16	3.16	3.4	4.1	–
OC[C@@H]1COc2c(cccc2N2CCNCC2)O1	> 10000	–	–	–	–	–
COc1ccccc1N1CCN(CCNC(=O)c2ccccc2)CC1	13	12.6	1.26	1.3	2.2	–
COc1ccccc1N1CCN(CCNC(=S)C2CCCCC2)CC1	6.4	6.31	0.316	0.32	3.7	–
COc1ccccc1N1CCN(CCNC(=O)c2ccncn2)CC1	250	251	15.8	15	1.5	–
COc1ccccc1N1CCN(CCNC(=N)C2CCCCC2)CC1	130	126	5.01	4.5	3.4	–
COc1ccccc1N1CCN(CCNC(=O)C2CCCCC2)CC1	23	12.6	0.794	0.8	2.8	–
COc1ccccc1N1CCN(CCNC(=O)c2cccnc2)CC1	570	501	158	140	1.2	–
COc1ccccc1N1CCN(CCNC(=O)c2ccc[nH]2)CC1	64	63.1	15.8	16	1.6	–
O=C(NCCN1CCN(c2cccc3ccoc23)CC1)c1ccc(F)cc1	5.3	–	–	–	–	–
CC1CN(c2cccc3c2OCCO3)CC(C)N1CCNC(=O)c1ccc(F)cc1 (stereo not drawn)	–	–	–	–	–	0.78
COc1ccccc1N1CCN(CCOCc2ccc(F)cc2)CC1	10	10	20	22	3.6	–
COc1ccccc1N1CCN(CCNC(=O)c2cccs2)CC1	17	15.8	1.58	1.6	2	–
COc1ccccc1N1CCN(CCNC(=O)c2ccc(F)cc2)CC1	–	–	1	1	2.5	–
c1cc(N2CCNCC2)c2occc2c1	780	–	–	–	–	–
O=C(NCCN1CCN(c2cccc3c2OCCO3)CC1)c1ccc(F)cc1	14	–	–	–	–	0.9
O=C(NCCN1CCN(c2cccc3c2OCC(CO)O3)CC1)c1ccc(F)cc1 (single isomer, unassigned) [FLESINOXAN]	140	–	–	1.7	–	–
COc1ccccc1N1CCN(CCCC(O)c2ccc(F)cc2)CC1 (stereo not drawn) [ANISOPIROL]	3.4	3.16	2.51	2.5	3.4	–
COc1ccccc1N1CCN(CCCC(=O)c2ccc(F)cc2)CC1 [FLUANISONE]	3.1	2.51	1	1	3.6	–
c1ccc(N2CCNCC2)cc1 [PHENYLPIPERAZINE]	6800	–	–	–	–	–
